Results of several laboratories.
Lines come from different studies, so protocols differ.
Target: Ribosomal protein S6 kinase beta-1 (RPS6KB1, Homo sapiens, UniProt P23443)
Observed: enzyme activity
Action: inhibitor

SMILES	method	tested at	remaining activity
Cc1[nH]c(/C=C2\C(=O)Nc3ccc(F)cc32)c(C)c1C(=O)N[C@H]1CCN(C(=O)N(C)C)C1		0.1 µM	84%
CCN(CC)c1ccc(C2=NNC(=O)CC2C)cc1[N+](=O)[O-] (stereo not drawn)		10 µM	109%
Cc1ccc(C(=O)Nc2ccc(CN3CCN(C)CC3)c(C(F)(F)F)c2)cc1C#Cc1cnc2cccnn12		23.5 nM	68%
CC(C)(C)C(=O)c1sc(NC2CCCCC2)nc1N		10 µM	86%
Cn1c(=O)n(-c2ccc(C(C)(C)C#N)cc2)c2c3cc(-c4cnc5ccccc5c4)ccc3ncc21		10 µM	109%
CC(C)(C)c1nc(-c2cccc(NS(=O)(=O)c3c(F)cccc3F)c2F)c(-c2ccnc(N)n2)s1	radiometric	1 µM	75%
Cc1cnc(NC2CCOCC2)nc1-n1cnc(C(=O)NC(CN)c2cc(F)cc(Cl)c2)c1 (stereo not drawn)	radiometric	1 µM	71%
COc1cc(Nc2cnc(C#N)c(O[C@H](C)CN(C)C)n2)ncc1-c1cnn(C)c1	radiometric	10 µM	85%
CCN(CC)CCNC(=O)c1c(C)[nH]c(/C=C2\C(=O)Nc3ccc(F)cc32)c1C		0.1 µM	79%
FC(F)c1nc2ccccc2n1-c1nc(N2CCOCC2)nc(N2CCOCC2)n1		10 µM	98%
Nc1nc(NC2CCCCC2)sc1C(=O)c1ccccc1		10 µM	78%
O=C(Nc1cnn(-c2csc(C(=O)NC3COC3)c2)c1)Nc1c(F)cccc1Cl		5 µM	97.7%
